37 compounds from ChEMBL document CHEMBL1143758, “Antitumor studies. part 3: design, synthesis, antitumor activity, and molecular docking study of novel 2-methylthio-, 2-amino-, and 2-(N-substituted amino)-10-alkyl-2-deoxo-5-deazaflavins” (Bioorg Med Chem, 2007) can be followed below.

Converted amounts (≈) assume the structure as drawn.

The first test deals with CCRF-HSB-2. The test is described as follows: Antitumor activity against human CCRF-HSB2 cells by modified MTT assay. Format: functional, cell-based.
Conditions: not given
In turn, `CSc1nc2n(C)c3cc(C)c(C)cc3cc-2c(=O)n1` registered an IC50 of 7.06 µg/mL (≈ 24.7 µM).

`COc1ccc(OC)c2c1cc1c(=O)nc(SC)nc-1n2C` returned an IC50 of 4.84 µg/mL (≈ 15.3 µM).

Take `CN(C)c1nc2n(C)c3ccccc3cc-2c(=O)n1`: the half-inhibitory concentration (IC50) stood at 22.6 µg/mL (≈ 88.9 µM).

With `COc1ccc2c(c1)cc1c(=O)nc(N(C)C)nc-1n2C`, the IC50 is 35.6 µg/mL (≈ 125 µM).

Turning to `CN(C)c1nc2n(C)c3ccc(Cl)cc3cc-2c(=O)n1`, the IC50 amounted to 46.4 µg/mL (≈ 161 µM).

`Cn1c2nc(N)nc(=O)c-2cc2ccccc21` came in with an IC50 of 13.7 µg/mL (≈ 60.6 µM).

As to `Cc1ccc2c(c1)cc1c(=O)nc(N)nc-1n2C`, the half-inhibitory concentration (IC50) stood at 14.3 µg/mL (≈ 59.5 µM). This IC50 and that of the compound before are within 1.5-fold of each other.

Turning to `CCCCNc1nc2n(C)c3ccccc3cc-2c(=O)n1`, the concentration for half-maximal inhibition (IC50) came to 6.04 µg/mL (≈ 21.4 µM). This IC50 is about 2.4-fold lower than that of the compound before.

As to `CN(CCO)c1nc2n(C)c3ccccc3cc-2c(=O)n1`, the midpoint of inhibition, the IC50, lay at 34.9 µg/mL (≈ 123 µM).

On to `CCn1c2nc(N(C)CCO)nc(=O)c-2cc2ccccc21`, for which the midpoint of inhibition, the IC50, lay at 26.3 µg/mL (≈ 88.2 µM).

For the compound `CCn1c2nc(N(C)CCO)nc(=O)c-2cc2cc(C)ccc21`, the IC50 is 9.5 µg/mL (≈ 30.4 µM). Compared with the last compound, the IC50 is about 2.8-fold lower.

In turn, `Cn1c2nc(N3CCCCC3)nc(=O)c-2cc2ccccc21` returned a 50% inhibitory concentration (IC50) of 24.7 µg/mL (≈ 83.9 µM). Against the preceding compound, the IC50 is about 2.6-fold higher.

With `COc1ccc2cc3c(=O)nc(N(C)CCO)nc-3n(C)c2c1`, the IC50 turned out to be 39 µg/mL (≈ 124 µM). Against the preceding compound, the IC50 is about 1.6-fold higher.

Regarding `Cn1c2nc(N3CCOCC3)nc(=O)c-2cc2ccccc21`, the IC50 is greater than 100 µg/mL.

In turn, `CN1CCN(c2nc3n(C)c4ccccc4cc-3c(=O)n2)CC1` yielded an IC50 of 5.9 µg/mL (≈ 19.1 µM).

As to `COc1ccc2c(c1)cc1c(=O)nc(N3CCOCC3)nc-1n2C`, half-maximal inhibition (IC50) required 24.5 µg/mL (≈ 75.1 µM).

In turn, `Cc1ccc2c(c1)cc1c(=O)nc(N3CCCCC3)nc-1n2C` yielded an IC50 of 25.2 µg/mL (≈ 81.7 µM).

On to `CCn1c2nc(SC)nc(=O)c-2cc2ccccc21`, for which half-maximal inhibition (IC50) required 7.07 µg/mL (≈ 26.1 µM). Compared with the last compound, the IC50 is about 3.6-fold lower.

Compound `CSc1nc2n(C)c3c(C)cccc3cc-2c(=O)n1` returned an IC50 of 15.3 µg/mL (≈ 56.4 µM). Compared with the last compound, the IC50 is about 2.2-fold higher.

For the compound `CCn1c2nc(N3CCOCC3)nc(=O)c-2cc2cc(C)ccc21`, the IC50 was determined as 27.7 µg/mL (≈ 85.4 µM). Against the preceding compound, the IC50 is about 1.8-fold higher.

In turn, `COc1ccc2cc3c(=O)nc(SC)nc-3n(C)c2c1` registered an IC50 of 5.92 µg/mL (≈ 20.6 µM).

Turning to `CSc1nc2n(C)c3ccc(Cl)cc3cc-2c(=O)n1`, the IC50 was 9.87 µg/mL (≈ 33.8 µM).

As for `CN1CCN(c2nc3n(C)c4ccc(Cl)cc4cc-3c(=O)n2)CC1`, the IC50 is 7.4 µg/mL (≈ 21.5 µM).

In the case of `Cc1cc2cc3c(=O)nc(N4CCOCC4)nc-3n(C)c2cc1C`, the IC50 came to 6 µg/mL (≈ 18.5 µM).

With `COc1ccc2c(c1)cc1c(=O)nc(N3CCN(C)CC3)nc-1n2C`, the IC50 worked out at 12.6 µg/mL (≈ 37.1 µM).

`CCCCCCCCNc1nc2n(C)c3ccccc3cc-2c(=O)n1` registered a half-inhibitory concentration (IC50) of 8.9 µg/mL (≈ 26.3 µM).

On to `CSc1nc2n(C)c3ccccc3cc-2c(=O)n1`, for which half-maximal inhibition (IC50) was put at 1.91 µg/mL (≈ 7.42 µM). This IC50 is about 4.7-fold lower than that of the compound before.

Compound `CCn1c2nc(SC)nc(=O)c-2cc2cc(C)ccc21` gave an IC50 of 1.82 µg/mL (≈ 6.38 µM).

Consider `COc1ccc2c(c1)cc1c(=O)nc(SC)nc-1n2C`, for which the IC50 is 9.27 µg/mL (≈ 32.3 µM).

On to `CCn1c2nc(N(C)C)nc(=O)c-2cc2ccccc21`, for which it took 1.96 µg/mL (≈ 7.3 µM) to reach half-maximal inhibition (IC50).

In turn, `Cc1ccc2c(c1)cc1c(=O)nc(N(C)C)nc-1n2C` displayed a 50% inhibitory concentration (IC50) of 16.4 µg/mL (≈ 61.1 µM).

As for `CCn1c2nc(NCCO)nc(=O)c-2cc2ccccc21`, half-maximal inhibition (IC50) required 11.3 µg/mL (≈ 39.7 µM).

`Cn1c2nc(N3CCCCC3)nc(=O)c-2cc2cc(Cl)ccc21`: 69.4 µg/mL (≈ 211 µM) corresponded to half-maximal inhibition (IC50). This IC50 lies about 6.1-fold higher than the previous one.

Regarding `Cn1c2nc(N3CCOCC3)nc(=O)c-2cc2cc(Cl)ccc21`, 96.1 µg/mL (≈ 291 µM) corresponded to half-maximal inhibition (IC50). This IC50 and that of the compound before are within 1.5-fold of each other.

Compound `CCn1c2nc(N)nc(=O)c-2cc2ccccc21` came in with an IC50 of 1.64 µg/mL (≈ 6.83 µM).

In turn, `COc1ccc2c(c1)cc1c(=O)[nH]c(=O)nc-1n2C` registered an IC50 of 37.1 µg/mL (≈ 144 µM).

`CSc1nc2n(C)c3ccc(C)cc3cc-2c(=O)n1` had an IC50 of 9.57 µg/mL (≈ 35.3 µM).

The subject of a further test is KB. The test is described as follows: Antitumor activity against human KB cells by modified MTT assay. The format is functional, cell-based.
Conditions: not given
Compound `CSc1nc2n(C)c3cc(C)c(C)cc3cc-2c(=O)n1` came in with an IC50 of 11.4 µg/mL (≈ 39.9 µM).

In turn, `COc1ccc(OC)c2c1cc1c(=O)nc(SC)nc-1n2C` returned a half-inhibitory concentration (IC50) of 8.75 µg/mL (≈ 27.6 µM).

In turn, `CN(C)c1nc2n(C)c3ccccc3cc-2c(=O)n1` had an IC50 of 20.1 µg/mL (≈ 79 µM).

In the case of `COc1ccc2c(c1)cc1c(=O)nc(N(C)C)nc-1n2C`, the IC50 amounted to 23.6 µg/mL (≈ 83 µM). The IC50 values of the last two compounds are within 1.5-fold of each other.

Compound `CN(C)c1nc2n(C)c3ccc(Cl)cc3cc-2c(=O)n1` returned an IC50 of 58.5 µg/mL (≈ 203 µM). Against the preceding compound, the IC50 is about 2.5-fold higher.

Take `Cn1c2nc(N)nc(=O)c-2cc2ccccc21`: the IC50 came to 17.9 µg/mL (≈ 79.1 µM).

Take `Cc1ccc2c(c1)cc1c(=O)nc(N)nc-1n2C`: the concentration for half-maximal inhibition (IC50) is 44.5 µg/mL (≈ 185 µM).

`CCCCNc1nc2n(C)c3ccccc3cc-2c(=O)n1` came in with an IC50 of 7.31 µg/mL (≈ 25.9 µM).

The compound `CN(CCO)c1nc2n(C)c3ccccc3cc-2c(=O)n1` gave an IC50 of 34.3 µg/mL (≈ 121 µM).

Regarding `CCn1c2nc(N(C)CCO)nc(=O)c-2cc2ccccc21`, half-maximal inhibition (IC50) was put at 23.5 µg/mL (≈ 78.8 µM).

The compound `CCn1c2nc(N(C)CCO)nc(=O)c-2cc2cc(C)ccc21` registered an IC50 of 25.1 µg/mL (≈ 80.4 µM).

Consider `Cn1c2nc(N3CCCCC3)nc(=O)c-2cc2ccccc21`, for which inhibition was half-maximal at 32 µg/mL (≈ 109 µM) (IC50).

`COc1ccc2cc3c(=O)nc(N(C)CCO)nc-3n(C)c2c1` came in with an IC50 of 36 µg/mL (≈ 115 µM). This IC50 and that of the compound before are within 1.5-fold of each other.

`Cn1c2nc(N3CCOCC3)nc(=O)c-2cc2ccccc21`: the IC50 was found to be 68.1 µg/mL (≈ 230 µM). Against the preceding compound, the IC50 is about 1.9-fold higher.

`CN1CCN(c2nc3n(C)c4ccccc4cc-3c(=O)n2)CC1` had an IC50 of 8.44 µg/mL (≈ 27.3 µM).

In the case of `COc1ccc2c(c1)cc1c(=O)nc(N3CCOCC3)nc-1n2C`, half-maximal inhibition (IC50) required 38.3 µg/mL (≈ 117 µM).

As to `Cc1ccc2c(c1)cc1c(=O)nc(N3CCCCC3)nc-1n2C`, the IC50 was found to be 32.7 µg/mL (≈ 106 µM).

As for `CCn1c2nc(SC)nc(=O)c-2cc2ccccc21`, it took 5.42 µg/mL (≈ 20 µM) to reach half-maximal inhibition (IC50).

The compound `CSc1nc2n(C)c3c(C)cccc3cc-2c(=O)n1` gave an IC50 of 12 µg/mL (≈ 44.2 µM).

Compound `CCn1c2nc(N3CCOCC3)nc(=O)c-2cc2cc(C)ccc21` gave an IC50 of 50.8 µg/mL (≈ 157 µM).

`COc1ccc2cc3c(=O)nc(SC)nc-3n(C)c2c1` displayed an IC50 of 7.69 µg/mL (≈ 26.8 µM).

For the compound `CSc1nc2n(C)c3ccc(Cl)cc3cc-2c(=O)n1`, the IC50 is 21.5 µg/mL (≈ 73.7 µM). Against the preceding compound, the IC50 is about 2.8-fold higher.

Consider `CN1CCN(c2nc3n(C)c4ccc(Cl)cc4cc-3c(=O)n2)CC1`, for which the IC50 amounted to 16.6 µg/mL (≈ 48.3 µM).

As to `Cc1cc2cc3c(=O)nc(N4CCOCC4)nc-3n(C)c2cc1C`, the IC50 was determined as 8.8 µg/mL (≈ 27.1 µM).

Consider `COc1ccc2c(c1)cc1c(=O)nc(N3CCN(C)CC3)nc-1n2C`, for which the IC50 was 27 µg/mL (≈ 79.6 µM).

`CCCCCCCCNc1nc2n(C)c3ccccc3cc-2c(=O)n1` registered an IC50 of 7.9 µg/mL (≈ 23.3 µM).

The compound `CSc1nc2n(C)c3ccccc3cc-2c(=O)n1` returned an IC50 of 1.97 µg/mL (≈ 7.66 µM).

In turn, `CCn1c2nc(SC)nc(=O)c-2cc2cc(C)ccc21` displayed an IC50 of 1.73 µg/mL (≈ 6.06 µM).

`COc1ccc2c(c1)cc1c(=O)nc(SC)nc-1n2C` returned an IC50 of 9.82 µg/mL (≈ 34.2 µM).

`CCn1c2nc(N(C)C)nc(=O)c-2cc2ccccc21` displayed a 50% inhibitory concentration (IC50) of 3.96 µg/mL (≈ 14.8 µM).

With `Cc1ccc2c(c1)cc1c(=O)nc(N(C)C)nc-1n2C`, the IC50 is 24.8 µg/mL (≈ 92.4 µM).

In turn, `CCn1c2nc(NCCO)nc(=O)c-2cc2ccccc21` showed an IC50 of 14 µg/mL (≈ 49.2 µM).

Compound `Cn1c2nc(N3CCCCC3)nc(=O)c-2cc2cc(Cl)ccc21` came in with an IC50 of 82.6 µg/mL (≈ 251 µM).

Consider `Cn1c2nc(N3CCOCC3)nc(=O)c-2cc2cc(Cl)ccc21`, for which inhibition was half-maximal at 52.7 µg/mL (≈ 159 µM) (IC50).

In turn, `CCn1c2nc(N)nc(=O)c-2cc2ccccc21` yielded an IC50 of 1 µg/mL (≈ 4.16 µM).

In turn, `COc1ccc2c(c1)cc1c(=O)[nH]c(=O)nc-1n2C` had an IC50 of 10 µg/mL (≈ 38.9 µM).

Compound `CSc1nc2n(C)c3ccc(C)cc3cc-2c(=O)n1` registered an IC50 of 9.27 µg/mL (≈ 34.2 µM).

In a further test the test system is Human alphaherpesvirus 1. The test is described as follows: Antiviral activity against HSV1 in HELF cells assessed as reduction of virus plaque formation. As to conditions: Human alphaherpesvirus 1, HELF; read-out: ED50 (the source's name). The format is functional. The method, boiled down:
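In vitro plaque-reduction test against HSV-1, run with an acyclovir positive control. The value is reported as ED50, the minimum concentration that reduces virus plaque formation by 50%.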
Take `COc1ccc(OC)c2c1cc1c(=O)nc(SC)nc-1n2C`: the EC50 turned out to be 20 µg/mL (≈ 63 µM).

Regarding `CCn1c2nc(SC)nc(=O)c-2cc2ccccc21`, the EC50 turned out to be 20 µg/mL (≈ 73.7 µM).

For the compound `CSc1nc2n(C)c3ccccc3cc-2c(=O)n1`, the EC50 was 0.8 µg/mL (≈ 3.11 µM).

For `CCn1c2nc(SC)nc(=O)c-2cc2cc(C)ccc21`, the EC50 was determined as 4 µg/mL (≈ 14 µM).

Regarding `CCn1c2nc(N)nc(=O)c-2cc2ccccc21`, the EC50 worked out at 4 µg/mL (≈ 16.6 µM).
